Laboratory results as given in the EternaBench riboswitch data.

Test system: MS2 coat protein
Test: apparent Kd, MS2 coat protein; higher = weaker binding; RNA-MaP array; FMN 200 µM where present
In short: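 The apparent Kd comes from binding curves fitted cluster by cluster, filtered, and summarised as a median. Those curves followed SNAP-549-labelled MS2 coat protein from 0.7 or 1.5 nM, doubling to 3 µM, on Illumina sequencing-chip clusters where stalled E. coli RNA polymerase had transcribed the designs, without and then with constant ligand. The buffer was 100 mM Tris-HCl pH 7.5, 80 mM KCl, 4 mM MgCl2, BSA, DTT, yeast tRNA and Tween-20, and green signal was normalised to red-channel RNA signal and control-cluster median Fmax.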

[1] = designed as: ON switch for flavin mononucleotide, no ligand
[2] = ligand present: flavin mononucleotide, designed as: ON switch for flavin mononucleotide
[3] = designed as: OFF switch for flavin mononucleotide, no ligand
[4] = ligand present: flavin mononucleotide, designed as: OFF switch for flavin mononucleotide

Sequence: CGUGUCAUCGAGAAGGCCUCAACAUGAGGAUCACCCAUGUUGUAAUAUGGGAGGAUAUCGAUGAUACAGCUACGUUUCGUAGCU
- apparent Kd [1]: 18.8 nM
- apparent Kd [2]: 5.8 nM

Sequence: CGUGUCGUAUGAGGAUAUGGUCAGCUUUGCUGACCAGAAGGCAUGUCAAUAGACAUGAGGAUCACCCAUGUAGUAAAGACACGA
- apparent Kd [1]: 378 nM
- apparent Kd [2]: 40.6 nM

Sequence: CGUGUUAUCGAAGGAUAUGGAUACAUGAGGAUCACCCAUGUAUAUUUUGUGAUCAAGUUUAAGAUCCAGAAGGUCGUAUACACG
- apparent Kd [3]: 54.9 nM
- apparent Kd [4]: 119 nM

Sequence: CGUGUUGACGAAGGAUAUGGAUACAUGAGGAUCACCCAUGUUUAAUUUGUGAUUUUGUUAAAGUACCAGAAGGUCGAAUACACG
- apparent Kd [3]: 142 nM
- apparent Kd [4]: 118 nM

Sequence: CGUUGGUUAGGAUAUGCCCUCCUGGUGGGAAGGCCGGGUGGGUAGAAGGGACAUGAGGAUCACCCAUGUAUGGA
- apparent Kd [3]: 72.3 nM
- apparent Kd [4]: 26.8 nM

Sequence: CUAAAUCAUGUAGGAUAUGCAUGGCGAAGCUACGCAGAAGGACAUGAGGAUCACCCAUGUCACUCCGUCUGCGUACAGACGGAG
- apparent Kd [3]: 19.7 nM
- apparent Kd [4]: 92.3 nM

Sequence: CUAAAUCAUGUAGGAUAUGCAUGGCGAAGCUACGCAGAAGGACAUGAGGAUCACCCAUGUCUCUCCGUCUGCGUACAGACGGAG
- apparent Kd [3]: 20.5 nM
- apparent Kd [4]: 119 nM

Sequence: CUAAUUCAUGUAGGAUAUGCGUGGCGAAGCUAUGCAGAAGGACAUGAGGAUCACCCAUGUCUUUCCGUCUGCGUACAGACGGAA
- apparent Kd [3]: 24.7 nM
- apparent Kd [4]: 201 nM

Sequence: CUACAUGAGGAUCACCCAUGUGCGCACUGGAUCAGUGCGCGCAGAAGGGCCAUGGAGAAAGCCAGGCAGGAUAUGCAAAGGGCU
- apparent Kd [1]: 288 nM
- apparent Kd [2]: 226 nM

Sequence: CUAGAUAUGUAAGGAUAUAUAGUGGAAUACACUAUAGAAGGUAUGUGAUAACAUGAGGAUCACCCAUGUCAUUGGAUAUCUAGA
- apparent Kd [1]: 67.5 nM
- apparent Kd [2]: 60.3 nM

Sequence: CUAGCAUACCGAGGAUAUUCAUAUAAUAAAUAAACAUGAGGAUCACCCAUGUGGCGAAAGCCUAGGGAGAAGGCGGAAUGCUAC
- apparent Kd [1]: 162 nM
- apparent Kd [2]: 27 nM

Sequence: CUAGCGAGUGAGAAGGCCAGCUUUUAUACAUGAGGAUCACCCAUGUAGCCCUAAAGGGUAUGCAUGGAGGAUAUCACGAGCCUG
- apparent Kd [1]: 11.7 nM
- apparent Kd [2]: 7.03 nM

Sequence: CUAGUACAUGAGGAUCACCCAUGUCAGGAUAUUGGAUAUGCCUUGGAAUACGUGUUUACAAGAAGGGACUAUAG
- apparent Kd [3]: 18.7 nM
- apparent Kd [4]: 19.2 nM

Sequence: CUAUACAUAUCAGGAUAUCAUCGAGUGGAUUAACACAGUGAUUACAUGAGGAUCACCCAUGUGCUUGAGAAGGGAUUACUAUUU
- apparent Kd [3]: 14.6 nM
- apparent Kd [4]: 12.9 nM

Sequence: CUAUAUAAUACCUCAUGUACAUGAGGAUCACCCAUGUUAACUAAGGAUAUAUAUAUAUUAAUAAUGUAGAAGGUAGUACUAUUU
- apparent Kd [3]: 16 nM
- apparent Kd [4]: 11.8 nM

Sequence: CUAUAUAUAUGAGGAUAUGUAUAUCCAACAUGAGGAUCACCCAUGUUGAGGAUCACCCAUGUAAAGCAGAAGGCAUAUAUAUAG
- apparent Kd [1]: 22.7 nM
- apparent Kd [2]: 13.4 nM

Sequence: CUAUCGAGGUCACUCGUUAUCACACCAGAAGGGACGGAGGCACAUGAGGAUCACCCAUGUCCUAGUCAGGAUAUGGGUGAGUAG
- apparent Kd [1]: 25.6 nM
- apparent Kd [2]: 5.16 nM

Sequence: CUAUUCCGAGGAUAUACAUGAGGAUCACCCAUGUCGGGCCUCAGCGUUUAGCGCGUAAGUAGAAGGUGGGUUUC
- apparent Kd [3]: 32.3 nM
- apparent Kd [4]: 37.8 nM

Sequence: CUAUUGCGAGGAUAUGAUUUAAAUAACAUGAGGAUCACCCAUGUUUUUACGUUGUUAUGUUCAGAAGGCGUAUUGU
- apparent Kd [3]: 40.1 nM
- apparent Kd [4]: 26.3 nM

Sequence: CUAUUGCUAACAGGAUAUAUGAGUCCUACAUGAGGAUCACCCAUGUAGGUGAUCAGCCGUGAUUAGUAGAAGGGUUAGCAAUAG
- apparent Kd [1]: 12.2 nM
- apparent Kd [2]: 6.91 nM

Sequence: CUAUUGGCAGGAUAUGCUUUUUUAGACAUGAGGAUCACCCAUGUGAUGAAUAUUGGGUUUGCAGAAGGGCCUGAAU
- apparent Kd [3]: 75.1 nM
- apparent Kd [4]: 111 nM

Sequence: CUAUUUAGUGCCUCAUGUACAUGAGGAUCACCCAUGUUAACUUAGGAUAUAUUUAUAUUGAUAGAGUAGAAGGAAGUACUAUUU
- apparent Kd [3]: 22 nM
- apparent Kd [4]: 18.8 nM

Sequence: CUCAAACAUGAGGAUCACCCAUGUGUUGUCAUGGGAGGAUAUCCAAGUUCGUUGUAGUCGGGAGAAGGCCUAUGUC
- apparent Kd [1]: 213 nM
- apparent Kd [2]: 41.1 nM

Sequence: CUCAAACAUGAGGAUCACCCAUGUGUUGUCAUGGGAGGAUAUCCCAGUUCGGUGACGUCGGGAGAAGGCCUAUGUC
- apparent Kd [1]: 113 nM
- apparent Kd [2]: 35.2 nM

Sequence: CUCAUGAGAGGAUAUACAUGAGGAUCACCCAUGUUCUUAUCUCGUCGGGCUCCAUUACGUAGAAGGCUCAUUUG
- apparent Kd [3]: 29.4 nM
- apparent Kd [4]: 46.9 nM

Sequence: CUCAUGUAAGGAUAUCUACGCGCUAAGGUGCGUCUAUCACAAGAGAAGGUACAUGAGGAUCACCCAUGUAAAGA
- apparent Kd [3]: 103 nM
- apparent Kd [4]: 127 nM

Sequence: CUCAUGUAAGGAUAUGACUACAUAAAAAAAAAAAAAUGUAGUCAGAAGGUACAUGAGGAUCACCCAUGUACAAA
- apparent Kd [3]: 53.7 nM
- apparent Kd [4]: 35 nM

Sequence: CUCAUGUGAGGAUAUGUGAUCAACCUUCUAUAUAGAUGAUGACAGAAGGCACAUGAGGAUCACCCAUGUAGAUC
- apparent Kd [3]: 65.5 nM
- apparent Kd [4]: 20.1 nM

Sequence: CUCCGGCAAGGAUAUGCGUCUUCUCCCAUGAAACAAAAUAAACAUGAGGAUCACCCAUGUAGAAGGUGCAGGAC
- apparent Kd [3]: 33.1 nM
- apparent Kd [4]: 28.6 nM

Sequence: CUCGUGUUAGGAUAUCGUGGCUGGGCUGGGACGUCCGAUGGCGAGAAGGGACAUGAGGAUCACCCAUGUAAAAC
- apparent Kd [3]: 28.6 nM
- apparent Kd [4]: 27.6 nM

Sequence: CUCUUGUAAGGAUAUGACUACAUAAAAAAAAAAAAAUGUAGUCAGAAGGUACAUGAGGAUCACCCAUGUACUAA
- apparent Kd [3]: 20.9 nM
- apparent Kd [4]: 22.1 nM

Sequence: CUCUUGUUAGGAUAUCAAACCGGCGGCGGAGCCGCCGGUAGUGAGAAGGGACAUGAGGAUCACCCAUGUAAGAA
- apparent Kd [3]: 90.1 nM
- apparent Kd [4]: 198 nM

Sequence: CUGAGGUCAGGAUAUGCAUGGCGGGACUUGCGUCGUGGCGUGGAGAAGGGACAUGAGGAUCACCCAUGUGGAGU
- apparent Kd [3]: 79 nM
- apparent Kd [4]: 54.2 nM

Sequence: CUGAUGUGAGGAUAUCGGGCUACAGCCCUGCUGCUAGCAAACGAGAAGGCACAUGAGGAUCACCCAUGUGAUAG
- apparent Kd [3]: 21.6 nM
- apparent Kd [4]: 24.3 nM

Sequence: CUGAUGUGAGGAUAUCUACGCCAUGUCUUUGACAUGGCGCAAGAGAAGGCACAUGAGGAUCACCCAUGUUCUUC
- apparent Kd [3]: 62.9 nM
- apparent Kd [4]: 723 nM

Sequence: CUGAUGUGAGGAUAUGUGAUCUGCCUUCUAUGUAGAUGAUCACAGAAGGCACAUGAGGAUCACCCAUGUAGAUC
- apparent Kd [3]: 85.9 nM
- apparent Kd [4]: 94.3 nM

Sequence: CUGAUGUUAGGAUAUCAGGCUGUGCGCGAAAACGGGCGGCAUGAGAAGGAACAUGAGGAUCACCCAUGUGACGG
- apparent Kd [3]: 47.3 nM
- apparent Kd [4]: 124 nM

Sequence: CUGAUGUUAGGAUAUCAGGUUGCGCGCGAAGGCACGCAGCAUGAGAAGGAACAUGAGGAUCACCCAUGUGACGA
- apparent Kd [3]: 40.6 nM
- apparent Kd [4]: 132 nM

Sequence: CUGCAGUAAGGAUAUACAUGAGGAUCACCCAUGUAGCAACUUACAUAACGAAACGCAUGUAGAAGGUACCAGAU
- apparent Kd [3]: 14 nM
- apparent Kd [4]: 15.4 nM

Sequence: CUGCGGUAGGAGAAGGACGGCGGGUUAUUUUCGUACAUGAGGAUCACCCAUGUAGGAUAUCCUACCUCAGGCGGCCUACUACAG
- apparent Kd [3]: 19.9 nM
- apparent Kd [4]: 30 nM

Sequence: CUGGGCGGUUUGCCCACACUGUCACAGGAUAUGCCCAAAACAUGAGGAUCACCCAUGUCAAAUACGCAGAAGGGUGAUCGGAAC
- apparent Kd [1]: 107 nM
- apparent Kd [2]: 62.5 nM

Sequence: CUGGUGUGAGGAUAUCAGGACACGCCCGAGGGCGUGUCAAAUGAGAAGGCACAUGAGGAUCACCCAUGUGGGAC
- apparent Kd [3]: 42.3 nM
- apparent Kd [4]: 99.6 nM

Sequence: CUGGUGUGAGGAUAUCAGGACACGUACGCGGGCAUGUCAAAUGAGAAGGCACAUGAGGAUCACCCAUGUGGGAC
- apparent Kd [3]: 29.7 nM
- apparent Kd [4]: 41.6 nM

Sequence: CUGGUGUGAGGAUAUCAGGGCACGCCCAAGGGCGUACCAAAUGAGAAGGCACAUGAGGAUCACCCAUGUGGGAC
- apparent Kd [3]: 36.5 nM
- apparent Kd [4]: 160 nM

Sequence: CUGUGAGGGAUCCAGAAUUACAACAUGAGGAUCACCCAUGUACAGGAUAUAGGGUUGAUAGGCGCCUAGAAGGGUAUGAUCACG
- apparent Kd [3]: 632 nM
- apparent Kd [4]: 584 nM

Sequence: CUGUGUGACCGAGGAUAUAGACAUGAGGAUCACCCAUGUACGCCCAUCCAUGAAAGGUCCGUCGUCUAGAAGGCGGAGGCAAUG
- apparent Kd [3]: 11.2 nM
- apparent Kd [4]: 23.4 nM

Sequence: CUUAAGGCAGGAUAUGCUUUUUGUGACAUGAGGAUCACCCAUGUGAUGCAGUUUGGGUGUGCAGAAGGGCCUGAGU
- apparent Kd [3]: 364 nM
- apparent Kd [4]: 172 nM

Sequence: CUUAGACAUGAGGAUCACCCAUGUGAGGAUAUGAUGCAGCAGUGGUCUACGCUGUGCAUCAGAAGGCACAUAUG
- apparent Kd [3]: 120 nM
- apparent Kd [4]: 155 nM

Sequence: CUUAGACAUGAGGAUCACCCAUGUGAGGAUAUGAUGCGAAUAAAGAAAGAAGAAAGCAUCAGAAGGCACAUAUG
- apparent Kd [3]: 115 nM
- apparent Kd [4]: 349 nM

Sequence: CUUAGUUUGUAGAAGGGUGACAUGAGGAUCACCCAUGUGCGUCUCCUGAAAGACCAGGGUACGCCACAGGAUAUACAAAGUAAG
- apparent Kd [1]: 42.7 nM
- apparent Kd [2]: 47.7 nM

Sequence: CUUAUAAUUGAAGGAUAUCUAUAUCCAACAUGAGGAUCACCCAUGUUGAGGAUCACCCAUGUAAAGGAGAAGGUUAAUUAUAAG
- apparent Kd [1]: 104 nM
- apparent Kd [2]: 22.7 nM

Sequence: CUUAUGUGAGGAUAUCAGUAGUGAUACGAUAGUAUUACUGCUGAGAAGGUACAUGAGGAUCACCCAUGUUCCUC
- apparent Kd [3]: 17.1 nM
- apparent Kd [4]: 20.4 nM

Sequence: CUUCAGUCACAGGAUAUGCUCAUCUAAUGAUGAGCAGAAGGGUGAACAUGAGGAUCACCCAUGUUUACGGUGGU
- apparent Kd [3]: 621 nM
- apparent Kd [4]: 487 nM

Sequence: CUUCGUAUAGAGGAUAUAGGUUACUGCGGUAUCCUAGAAGGCUGUACAUGAGGAUCACCCAUGUACUUCAGAUC
- apparent Kd [3]: 13.9 nM
- apparent Kd [4]: 18.2 nM

Sequence: CUUCUCGUUGUGAGGAUAUCGUUUUCGUCUCGGAUCGAGAAGGCACAUGAGGAUCACCCAUGUUUGUUGUGGUU
- apparent Kd [3]: 115 nM
- apparent Kd [4]: 103 nM

Sequence: CUUCUGUCAGGAUAUGCGAAUCGGCACUGGGUCAGUGGCGAGCAGAAGGGACAUGAGGAUCACCCAUGUAAAGU
- apparent Kd [3]: 32.8 nM
- apparent Kd [4]: 131 nM
